Read-outs that look alike come from different tables or passages of the source.
Legend:
[1] = test system: K-562; assay: MTT anti-proliferative assay; assay type: cell-based, human; details: read-out: IC50 ± SD, K-562
[2] = test system: KG-1a; assay: MTT anti-proliferative assay; assay type: cell-based, human; details: read-out: IC50 ± SD, KG-1a
[3] = test system: Jurkat; assay: MTT anti-proliferative assay; assay type: cell-based, human; details: read-out: IC50 ± SD, Jurkat
[4] = biological target: c-Src (Homo sapiens, UniProt P12931); assay: Src kinase assay; assay type: biochemical
Chain of c-Src (P12931 whole entry): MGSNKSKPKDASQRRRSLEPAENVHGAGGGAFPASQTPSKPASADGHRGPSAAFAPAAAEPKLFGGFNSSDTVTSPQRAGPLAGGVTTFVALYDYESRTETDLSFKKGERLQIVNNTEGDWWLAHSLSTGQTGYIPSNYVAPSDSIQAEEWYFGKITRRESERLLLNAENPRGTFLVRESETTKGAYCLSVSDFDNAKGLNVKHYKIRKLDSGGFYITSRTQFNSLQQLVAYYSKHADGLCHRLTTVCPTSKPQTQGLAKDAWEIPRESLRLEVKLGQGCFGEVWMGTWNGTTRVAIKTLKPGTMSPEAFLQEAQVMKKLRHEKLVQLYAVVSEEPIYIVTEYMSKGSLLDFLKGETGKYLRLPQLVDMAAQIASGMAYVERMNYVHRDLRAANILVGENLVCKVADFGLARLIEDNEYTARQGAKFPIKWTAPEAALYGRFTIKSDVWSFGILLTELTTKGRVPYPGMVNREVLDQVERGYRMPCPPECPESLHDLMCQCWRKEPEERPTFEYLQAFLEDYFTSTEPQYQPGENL

[5] = biological target: EGFR (Homo sapiens, UniProt P00533); assay: EGFR kinase assay; assay type: biochemical
Chain of EGFR (P00533 25-1210): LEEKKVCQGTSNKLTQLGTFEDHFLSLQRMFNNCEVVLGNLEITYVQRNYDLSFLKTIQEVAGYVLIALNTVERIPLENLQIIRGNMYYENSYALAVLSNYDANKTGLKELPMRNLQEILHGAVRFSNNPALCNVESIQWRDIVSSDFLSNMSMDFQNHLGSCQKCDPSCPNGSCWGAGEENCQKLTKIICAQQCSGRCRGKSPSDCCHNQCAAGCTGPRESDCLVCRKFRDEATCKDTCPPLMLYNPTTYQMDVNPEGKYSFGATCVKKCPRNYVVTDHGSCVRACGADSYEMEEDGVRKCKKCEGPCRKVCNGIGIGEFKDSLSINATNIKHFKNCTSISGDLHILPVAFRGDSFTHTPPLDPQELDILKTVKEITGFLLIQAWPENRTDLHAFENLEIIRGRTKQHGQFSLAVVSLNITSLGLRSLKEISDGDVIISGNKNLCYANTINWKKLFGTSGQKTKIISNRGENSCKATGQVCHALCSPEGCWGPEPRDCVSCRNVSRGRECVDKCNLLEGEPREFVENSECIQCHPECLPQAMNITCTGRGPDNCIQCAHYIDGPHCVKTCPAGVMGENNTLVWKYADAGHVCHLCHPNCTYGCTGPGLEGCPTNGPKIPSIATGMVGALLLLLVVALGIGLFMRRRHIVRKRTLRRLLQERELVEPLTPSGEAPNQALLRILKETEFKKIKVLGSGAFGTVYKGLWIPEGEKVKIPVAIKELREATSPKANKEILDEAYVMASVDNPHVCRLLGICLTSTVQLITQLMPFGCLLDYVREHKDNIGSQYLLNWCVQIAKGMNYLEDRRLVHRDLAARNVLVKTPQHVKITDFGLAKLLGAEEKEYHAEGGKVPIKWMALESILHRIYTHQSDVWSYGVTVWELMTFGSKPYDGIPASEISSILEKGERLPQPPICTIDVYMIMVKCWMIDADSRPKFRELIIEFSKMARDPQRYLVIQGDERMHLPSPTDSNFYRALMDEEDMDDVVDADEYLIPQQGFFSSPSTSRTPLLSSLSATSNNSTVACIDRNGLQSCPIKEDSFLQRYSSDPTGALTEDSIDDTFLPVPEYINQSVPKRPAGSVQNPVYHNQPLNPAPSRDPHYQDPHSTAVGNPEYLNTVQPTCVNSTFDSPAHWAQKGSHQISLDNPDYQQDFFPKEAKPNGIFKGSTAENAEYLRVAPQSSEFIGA

[6] = test system: IL-6; assay: IL-6 ELISA in K-562 cells; assay type: cell-based, human; details: Homo sapiens, K562, 24 h, read-out: IL-6 protein levels (% of control)
Procedure, shortened: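 K-562 cells exposed 24 h to vehicle (DMSO), test compound at 10 μM or dexamethasone (positive control). IL-6 secreted into cell-free supernatant quantified by human IL-6 ELISA kit. Expressed as % of vehicle control, mean ± SD of three independent experiments, each in triplicate. Time course: in 12-well plates, medium changed when compound (10 μM) added, and media sampled at 0, 1, 4, 8, 12, 24, 48 h.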

[7] = test system: STAT3; assay: STAT3 activation assay; assay type: cell-based, human; details: K-562 cells, 10 μM, 24 h, nuclear extracts
Procedure, shortened: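 K562 cells seeded overnight in 10 cm plates, then given vehicle, test compound (10 μM) or WP1066 (positive control) for 24 h. Nuclear fractions extracted by kit. STAT3 activation measured in nuclear extracts by TransAM STAT3 ELISA per manufacturer. Mean ± SD of three independent experiments, each in triplicate.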

[8] = test system: RPMI-8226 cell line; assay: NCI in vitro one dose anticancer assay; assay type: cell-based; details: Homo sapiens, RPMI-8226, 48 h, read-out: % growth inhibition
Procedure, shortened: (§1)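 NCI protocol. Test compound added once at 10−5 M to ~60 human tumour lines from nine subpanels. Incubated 48 h at 37 °C, 5% CO2, 95% air, 100% relative humidity. Endpoint by sulforhodamine B protein staining with spectrophotometric absorbance. Growth of treated cells reported as percent of untreated cells.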

[9] = test system: SR cell line; assay: NCI in vitro one dose anticancer assay; assay type: cell-based; details: Homo sapiens, 48 h, read-out: % growth inhibition
Procedure, shortened: as §1

[10] = read-out: Src (IC50 μM), PGT substrate, ATP 50 μM
[11] = read-out: EGFR (IC50 μM), PGT substrate, ATP 50 μM

| IC50 ([1]; MTT, 24 h treatment) [µM] | IC50 ([3]; MTT, 24 h treatment) [µM] | IC50 [4] [µM] | IC50 ([1]; Homo sapiens, K562, 24 h) [µM] | IC50 [5] [µM] | IC50 ([3]; Homo sapiens, Jurkat, 24 h) [µM] | IC50 [4, 10] [µM] | IC50 [5, 11] [µM] | Structure (SMILES) | IC50 ([2]; MTT, 24 h treatment) [µM] | IC50 ([2]; Homo sapiens, KG-1a, 24 h) [µM] | activity at 10 µM [6] [%] | inhibition of STAT3 activation [7] | inhibition at 10 µM [8] [%] | inhibition at 10 µM [9] [%] |
| --- | --- | --- | --- | --- | --- | --- | --- | --- | --- | --- | --- | --- | --- | --- |
| – | – | 44.1 ± 3.5 | 75.4 ± 4.61 | 35.1 ± 1.36 | 78.7 ± 2.13 | – | – | O=C(CSc1nnc(-c2ccccc2)o1)Nc1ccc(C(=O)C=Cc2ccc(Cl)cc2)cc1 [Compound 8b, N-(4-(3-(4-Chlorophenyl)acryloyl)phenyl)-2-((5-phenyl-1,3,4-oxadiazol-2-yl)thio)acetamide] | – | 82.2 ± 4.56 | 30 to 75 | moderate activities | – | – |
| – | – | 57.3 ± 2.4 | 69.5 ± 5.15 | 64.3 ± 3.56 | 75.2 ± 1.25 | – | – | COc1ccc(C=CC(=O)c2ccc(NC(=O)CSc3nnc(-c4ccccc4)o3)cc2)cc1OC [Compound 8c, N-(4-(3-(3,4-Dimethoxyphenyl)acryloyl)phenyl)-2-((5-phenyl-1,3,4-oxadiazol-2-yl)thio)acetamide] | – | 95.2 ± 3.88 | 82 to 98 | – | – | – |
| 22.8 ± 1.32 | 28.3 ± 0.62 | – | – | – | – | 13.4 ± 1.6 | 11.2 ± 1.25 | COc1cc(C=CC(=O)c2ccc(NC(=O)CSc3nnc(-c4ccccc4)o3)cc2)cc(OC)c1OC [Compound 8d, N-(4-(3-(3.4.5-Trimethoxyphenyl)acryloyl)phenyl)-2-((5-phenyl-1,3,4-oxadiazol-2-yl)thio)acetamide] | 31.3 ± 1.05 | – | – | – | – | – |
| – | – | 74.4 ± 3.6 | 93.3 ± 5.21 | 59.4 ± 5.63 | > 100 | – | – | O=C(CSc1nnc(-c2ccc(Cl)cc2)o1)Nc1ccc(C(=O)C=Cc2ccccc2)cc1 [Compound 8e, 2-((5-(4-Chlorophenyl)-1,3,4-oxadiazol-2-yl)thio)-N-(4-cinnamoylphenyl)acetamide] | – | > 100 | 82 to 98 | – | 31.3 to 144 | 32.9 to 160 |
| – | – | 50.3 ± 3.5 | 82.3 ± 3.08 | 64.7 ± 3.65 | 88.6 ± 1.35 | – | – | O=C(CSc1nnc(-c2ccc(Cl)cc2)o1)Nc1ccc(C(=O)C=Cc2ccc(Cl)cc2)cc1 [Compound 8f, 2-((5-(4-Chlorophenyl)-1,3,4-oxadiazol-2-yl)thio)-N-(4-(3-(4-chloro-phenyl)acryloyl)phenyl)acetamide] | – | 91.5 ± 4.15 | 82 to 98 | – | – | – |
| – | – | 22.1 ± 2.15 | 13.1 ± 1.65 | 12.7 ± 1.25 | 41.2 ± 0.91 | – | – | COc1ccc(C=CC(=O)c2ccc(NC(=O)CSc3nnc(-c4ccc(Cl)cc4)o3)cc2)cc1 [Compound 8g, 2-(5-(4-Chlorophenyl)-1,3,4-oxadiazol-2-ylthio)-N-(4-(3-(4-methoxy-phenyl)acryloyl)phenyl)acetamide] | – | 55.6 ± 1.34 | – | – | – | – |
| – | – | 41.4 ± 4.5 | 72.1 ± 3.32 | 30.2 ± 2.35 | 78.1 ± 2.1 | – | – | COc1ccc(C=CC(=O)c2ccc(NC(=O)CSc3nnc(-c4ccc(Cl)cc4)o3)cc2)cc1OC [Compound 8h, 2-(5-(4-Chlorophenyl)-1,3,4-oxadiazol-2-ylthio)-N-(4-(3-(3,4-dimethoxy-phenyl)acryloyl)phenyl)acetamide] | – | 84.6 ± 5.21 | – | – | – | – |
| – | – | 43.7 ± 3.5 | 55.3 ± 4.89 | 29.3 ± 3.65 | 62.6 ± 1.37 | – | – | COc1cc(C=CC(=O)c2ccc(NC(=O)CSc3nnc(-c4ccc(Cl)cc4)o3)cc2)cc(OC)c1OC [Compound 8i, 2-(5-(4-Chlorophenyl)-1,3,4-oxadiazol-2-ylthio)-N-(4-(3-(3,4,5-trimethoxyphenyl)acryloyl)phenyl)acetamide] | – | 79 ± 3.02 | – | – | – | – |
| – | – | 25.3 ± 1.56 | 22.6 ± 2.34 | 11.5 ± 1.24 | 31.1 ± 0.46 | – | – | COc1ccc(-c2nnc(SCC(=O)Nc3ccc(C(=O)C=Cc4ccccc4)cc3)o2)cc1 [Compound 8j, 2-(5-(4-Methoxyphenyl)-1,3,4-oxadiazol-2-ylthio)-N-(4-(3-phenylacryloyl)phenyl)acetamide] | – | 25.2 ± 0.48 | – | – | 31.3 to 144 | – |
| – | – | 33.6 ± 2.35 | 58.4 ± 3.75 | 18.3 ± 2.35 | 62.7 ± 2.71 | – | – | COc1ccc(-c2nnc(SCC(=O)Nc3ccc(C(=O)C=Cc4ccc(Cl)cc4)cc3)o2)cc1 [Compound 8k, 2-(5-(4-Methoxyphenyl)-1,3,4-oxadiazol-2-ylthio)-N-(4-(3-(4-chloro-phenyl)acryloyl)phenyl)acetamide] | – | 71.1 ± 1.22 | – | – | – | – |
| – | – | 25 ± 3.46 | 35.2 ± 2.05 | 12.3 ± 1.35 | 33.3 ± 1.22 | – | – | COc1ccc(/C=C/C(=O)c2ccc(NC(=O)CSc3nnc(-c4ccc(OC)cc4)o3)cc2)cc1 [Compound 8l, 2-(5-(4-Methoxyphenyl)-1,3,4-oxadiazol-2-ylthio)-N-(4-((E)-3-(4-methoxyphenyl)acryloyl)phenyl)acetamide] | – | 38.3 ± 2.45 | – | – | – | – |
| 23.1 ± 0.28 | 28.4 ± 0.85 | – | – | – | – | 12.5 ± 0.3 | 10.2 ± 0.36 | COc1ccc(-c2nnc(SCC(=O)Nc3ccc(C(=O)C=Cc4ccc(OC)c(OC)c4)cc3)o2)cc1 [Compound 8m] | 31.5 ± 0.42 | – | – | – | – | – |
| – | – | 51.2 ± 5.6 | 58.4 ± 5.45 | 71.1 ± 3.25 | 94.1 ± 5.31 | – | – | COc1ccc(-c2nnc(SCC(=O)Nc3ccc(C(=O)C=Cc4ccccc4)cc3)o2)cc1OC [Compound 8o, N-(4-Cinnamoylphenyl)-2-((5-(3,4-dimethoxyphenyl)-1,3,4-oxadiazol-2-yl)thio)acetamide] | – | 65.6 ± 2.31 | 82 to 98 | – | – | – |
| – | – | 29.5 ± 1.23 | 40.2 ± 2.82 | 11.4 ± 1.54 | 31.9 ± 1.3 | – | – | COc1ccc(C=CC(=O)c2ccc(NC(=O)CSc3nnc(-c4ccc(OC)c(OC)c4)o3)cc2)cc1 [Compound 8q, 2-((5-(3,4-Dimethoxyphenyl)-1,3,4-oxadiazol-2-yl)thio)-N-(4-(3-(4-methoxyphenyl)acryloyl)phenyl)acetamide] | – | 45.3 ± 2.31 | 30 to 75 | moderate activities | – | – |
| – | – | 76.2 ± 3.65 | > 100 | 63.3 ± 2.36 | > 100 | – | – | COc1ccc(C=CC(=O)c2ccc(NC(=O)CSc3nnc(-c4ccc(OC)c(OC)c4)o3)cc2)cc1OC [Compound 8r, 2-((5-(3,4-Dimethoxyphenyl)-1,3,4-oxadiazol-2-yl)thio)-N-(4-(3-(3,4-di-methoxyphenyl)acryloyl)phenyl)acetamide] | – | 93.1 ± 1.14 | 82 to 98 | – | – | – |
| – | – | 40.2 ± 1.34 | 73.2 ± 3.72 | 22.3 ± 2.35 | 76.4 ± 1.31 | – | – | COc1cc(-c2nnc(SCC(=O)Nc3ccc(C(=O)C=Cc4ccccc4)cc3)o2)cc(OC)c1OC [Compound 8t, N-(4-Cinnamoylphenyl)-2-((5-(3,4,5-trimethoxyphenyl)-1,3,4-oxadiazol-2-yl)thio)acetamide] | – | 84.6 ± 1.28 | 30 to 75 | – | – | – |
| – | – | 53.1 ± 5.6 | 84.2 ± 4.36 | 55.4 ± 4.35 | > 100 | – | – | COc1cc(-c2nnc(SCC(=O)Nc3ccc(C(=O)C=Cc4ccc(Cl)cc4)cc3)o2)cc(OC)c1OC [Compound 8u, N-(4-(3-(4-Chlorophenyl)acryloyl)phenyl)-2-((5-(3,4,5-trimethoxy-phenyl)-1,3,4-oxadiazol-2-yl)thio)acetamide] | – | 95.7 ± 2.48 | 82 to 98 | – | – | – |
| – | – | 60.3 ± 2.5 | 90.3 ± 2.91 | 48.3 ± 2.36 | > 100 | – | – | COc1ccc(C=CC(=O)c2ccc(NC(=O)CSc3nnc(-c4cc(OC)c(OC)c(OC)c4)o3)cc2)cc1OC [Compound 8w, N-(4-(3-(3,4-Dimethoxyphenyl)acryloyl)phenyl)-2-((5-(3,4,5-trimethoxyphenyl)-1,3,4-oxadiazol-2-yl)thio)acetamide] | – | > 100 | 82 to 98 | – | – | – |
| – | – | 35.1 ± 3.26 | 62.1 ± 3.07 | 20.5 ± 1.35 | 69.17 ± 0.15 | – | – | COc1cc(C=CC(=O)c2ccc(NC(=O)CSc3nnc(-c4cc(OC)c(OC)c(OC)c4)o3)cc2)cc(OC)c1OC [Compound 8x, 2-((5-(3,4,5-Trimethoxyphenyl)-1,3,4-oxadiazol-2-yl)thio)-N-(4-(3-(3,4,5-trimethoxyphenyl)acryloyl)phenyl)acetamide] | – | 71.5 ± 1.18 | 30 to 75 | moderate activities | 31.3 to 144 | 32.9 to 160 |

| Structure (SMILES) | IC50 ([1]; MTT, 24 h treatment) [µM] | IC50 ([3]; MTT, 24 h treatment) [µM] | IC50 [4] [µM] | IC50 ([1]; Homo sapiens, K562, 24 h) [µM] | IC50 [5] [µM] | IC50 ([3]; Homo sapiens, Jurkat, 24 h) [µM] | IC50 [4, 10] [µM] | IC50 [5, 11] [µM] | IC50 ([2]; MTT, 24 h treatment) [µM] | IC50 ([2]; Homo sapiens, KG-1a, 24 h) [µM] | activity at 10 µM [6] [%] | inhibition of STAT3 activation [7] | inhibition at 10 µM [8] [%] | inhibition at 10 µM [9] [%] |
| --- | --- | --- | --- | --- | --- | --- | --- | --- | --- | --- | --- | --- | --- | --- |
| N.N.[Cl][Pt][Cl] [Cisplatin, reference compound] | 3.21 ± 0.45 | 15.1 ± 1.35 | – | – | – | – | – | – | 12.2 ± 3.41 | – | – | – | – | – |

— paper PMC6923798 (Bioorganic chemistry, 2018)
